Screens from PubChem BioAssay.
A selection: hits, their analogues and other compounds. The true share with any hit is near 2.4%.
PfM18AAP inh – PfM18AAP inhibitors, malaria aminopeptidase, primary screen, biochemical, QFRET, recombinant enzyme. M18 aspartyl aminopeptidase (Plasmodium falciparum 3D7). H-Glu-NHMec fluorogenic cleavage. inhibition, % at 7.35 µM. 290,000 tested, 1.2% active. AID 1822, 2009;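 active means inhibition above the campaign mean inhibition over all tested compounds plus 3 SD, cut at about 28% in these data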;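 further: 0% = plate median of test compound wells and 100% = 2 mM ZnCl2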
HGIII-sPLA2 inh – human group III sPLA2 inhibitors, primary screen, biochemical, QFRET, BODIPY PC-A2 liposome substrate; Group 3 secretory phospholipase A2 (Homo sapiens), Q9NZ20; QFRET BODIPY PC-A2 liposome hydrolysis, fluorescence; inhibition, % at 12.2 µM; 370,000 tested, 0.56% active; AID 743126, 2013;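 active means inhibition above mean plus 3 SD of compounds lying within the high and low control bounds, cut at about 19% in these data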;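 further: 0% = median of test compound wells and 100% = no enzyme DMSO wells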
Target sequence (Q9NZ20 whole entry, looked up): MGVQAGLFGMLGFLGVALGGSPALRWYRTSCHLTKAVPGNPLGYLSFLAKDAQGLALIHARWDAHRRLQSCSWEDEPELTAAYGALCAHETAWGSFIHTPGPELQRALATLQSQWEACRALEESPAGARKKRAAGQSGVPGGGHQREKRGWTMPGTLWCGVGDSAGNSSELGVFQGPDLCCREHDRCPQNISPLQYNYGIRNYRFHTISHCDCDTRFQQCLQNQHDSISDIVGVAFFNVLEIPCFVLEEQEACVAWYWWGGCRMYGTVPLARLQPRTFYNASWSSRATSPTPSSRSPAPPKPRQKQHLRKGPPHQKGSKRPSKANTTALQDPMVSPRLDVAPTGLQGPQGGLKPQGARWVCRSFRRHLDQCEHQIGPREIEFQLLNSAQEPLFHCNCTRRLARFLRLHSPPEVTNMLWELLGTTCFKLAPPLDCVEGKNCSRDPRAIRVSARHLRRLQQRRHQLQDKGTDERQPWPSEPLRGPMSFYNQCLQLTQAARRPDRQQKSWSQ
IMP-1 inhibitor – IMP-1 metallo-beta-lactamase inhibitors, primary screen, biochemical, epi-absorbance readout, Pseudomonas aeruginosa enzyme. purified IMP-1, nitrocefin hydrolysis, epi-absorbance fluorescence. 290,000 tested, 0.45% active. metallo-beta-lactamase IMP-1 (Pseudomonas aeruginosa). inhibition, % at 5.6 µM;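 active means inhibition above the mean plus 3 SD of all compounds in the same screening run, cut at about 4.5% in these data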;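 further: 0% = IMP-1 with DMSO and 100% = DMSO wells lacking enzyme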
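System: Purified recombinant IMP-1 metallo-beta-lactamase enzyme | Measured by: Fluorescence quenching readout, ex 480/em 530 nm | Replication: Singlicate | Incubation: 15 min preincubation plus 25 min reaction at 25 °C | Evaluation: Percent inhibition from optical density relative to buffer-blank wells | Benchmarks: DMSO with and without IMP-1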
VIM-2 inh – VIM-2 metallo-beta-lactamase inhibitors, primary screen, biochemical, epi-absorbance readout, Pseudomonas aeruginosa enzyme. inhibition, % at 5.6 µM. purified VIM-2, nitrocefin hydrolysis, epi-absorbance fluorescence. 290,000 tested, 0.89% active. AID 1527, 2009;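 active means inhibition above the mean of all tested compounds plus 3 SD, cutoff set per screening run, cut at about 7.5% in these data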;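 further: red hydrolysis product quenches plate fluorescence so inhibitors raise well fluorescence; 0% = enzyme with DMSO and 100% = DMSO without enzyme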
sPLA2 confirm – human group III sPLA2 inhibitors, confirmation, biochemical, QFRET, triplicate; inhibition, % at 12.2 µM; 2,000 tested, 34% active; recombinant hGIII-sPLA2, BODIPY PC-A2 QFRET fluorescence; shares compounds with HGIII-sPLA2 inh;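 active means mean inhibition across triplicates above the hit cutoff set in the earlier primary screen, cut at about 19% in these data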;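 further: 0% = enzyme with DMSO and 100% = DMSO wells lacking enzyme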
535nm interf – 535nm fluorescence optical interference, confirmation, artefact control for HGIII-sPLA2 inhibitor project, biochemical, QFRET; shares compounds with HGIII-sPLA2 inh; BODIPY FL product fluorescence interference; inhibition, % at 12.2 µM; 2,000 tested, 8.5% active; AID 743282, 2014;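 active means average inhibition above the solvent-only control mean plus 3 SD, cut at about 6% in these data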;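 further: 0% = DMSO with substrate plus product and 100% = DMSO with substrate alone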
535nm interf DR – 535nm fluorescence optical interference, dose response, artefact control for HGIII-sPLA2 inhibitor project, biochemical, QFRET; IC50, µM; 240 tested, under 10 active; BODIPY FL product fluorescence interference, cell-free; shares compounds with HGIII-sPLA2 inh;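 active means IC50 at or below 10 µM; inactive means IC50 above 10 µM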
An asterisk follows results filed as active.

What do the screens show for `CC1(Oc2ccccc2)CCN(Cc2ccc(-c3ccccn3)cc2)C1` (centres undefined)?
HGIII-sPLA2 inh: -10

How did Cc1cc(Br)cc(/C=N/NC(=O)c2ccc3c(c2)OCO3)c1O do in these assays?
PfM18AAP inh: 13; HGIII-sPLA2 inh: 36*; IMP-1 inhibitor: -1; VIM-2 inh: -2; sPLA2 confirm: 40*; 535nm interf: 2; 535nm interf DR: >122

How did O=[N+]([O-])c1ccc(NC2CCCC2)cc1 do in these assays?
PfM18AAP inh: -3; HGIII-sPLA2 inh: 0; IMP-1 inhibitor: -1; VIM-2 inh: 2

What do the screens show for `Cc1cccc(N2CCN(C(=O)CCN3C(=S)NC(C)(C)CC3C)CC2)c1C` (centres undefined)?
PfM18AAP inh: 5; HGIII-sPLA2 inh: 28*; IMP-1 inhibitor: -2; VIM-2 inh: -1; sPLA2 confirm: 12; 535nm interf: -14

Results for C#CC[N+](C)(C)CCCCCCCCCC ?
PfM18AAP inh: -6; HGIII-sPLA2 inh: 19*; IMP-1 inhibitor: -1; VIM-2 inh: -2; sPLA2 confirm: 1; 535nm interf: -15

How did O=C(CSC(=S)N1CCCCC1)Nc1ncc2c(n1)CCCC2=O do in these assays?
PfM18AAP inh: -8; HGIII-sPLA2 inh: 22*; IMP-1 inhibitor: -1; VIM-2 inh: 0; sPLA2 confirm: 2; 535nm interf: -7

Results for CCC(=O)N1CCc2cc(Br)c(S(=O)(=O)N3CCCC(C(=O)NC(C)(C)C)C3)cc21 (centres undefined) ?
HGIII-sPLA2 inh: 0

What do the screens show for `COc1cc(NC(=O)Nc2ccc3c(c2)OCO3)cc(OC)c1OC`?
PfM18AAP inh: 0; HGIII-sPLA2 inh: -4; IMP-1 inhibitor: -2; VIM-2 inh: 0

How did OC1c2cc(Br)ccc2N=C2CCCN21 (centres undefined) do in these assays?
PfM18AAP inh: 5; HGIII-sPLA2 inh: 7; IMP-1 inhibitor: -3; VIM-2 inh: -2

What do the screens show for `Cc1nnc(C)n1/N=C/c1cc(Br)cc(Br)c1O`?
PfM18AAP inh: 8; HGIII-sPLA2 inh: -1; IMP-1 inhibitor: -3; VIM-2 inh: -4

How did C/C(=N\NC(=S)NCCc1ccccc1)c1ccc(O)cc1O do in these assays?
PfM18AAP inh: 25; HGIII-sPLA2 inh: 33*; IMP-1 inhibitor: -3; VIM-2 inh: -3; sPLA2 confirm: 40*; 535nm interf: 3; 535nm interf DR: >122

How did O=C(NC(=S)N(CC1CCC1)CC1CCCO1)c1cccc([N+](=O)[O-])c1 (centres undefined) do in these assays?
PfM18AAP inh: -4; HGIII-sPLA2 inh: 20*; IMP-1 inhibitor: -3; VIM-2 inh: -2; sPLA2 confirm: 20*; 535nm interf: -3

Results for Cc1ccc(NC(=S)NNC(=O)c2cnccn2)cc1 ?
HGIII-sPLA2 inh: 30*; sPLA2 confirm: 27*; 535nm interf: 0

How did Cc1onc(-c2ccccc2)c1C(=O)NC(=S)NNC(=O)c1ccccc1O do in these assays?
PfM18AAP inh: 9; HGIII-sPLA2 inh: 42*; IMP-1 inhibitor: -5; VIM-2 inh: -3; sPLA2 confirm: 34*; 535nm interf: 1; 535nm interf DR: >122

Results for O=C(CN1c2ccccc2Sc2ccccc21)NNC(=S)Nc1ccc(Cl)cc1 ?
PfM18AAP inh: -1; HGIII-sPLA2 inh: 28*; IMP-1 inhibitor: -4; VIM-2 inh: -5; sPLA2 confirm: 7; 535nm interf: 18*

Results for Cc1ccccc1Nc1ccc(S(=O)(=O)N2CCOCC2)cc1[N+](=O)[O-] ?
PfM18AAP inh: 1; HGIII-sPLA2 inh: 20*; IMP-1 inhibitor: -3; VIM-2 inh: 0; sPLA2 confirm: 7; 535nm interf: -9

What do the screens show for `S=c1[nH]nc(Cc2noc3ccccc23)n1-c1ccc(Cl)cc1`?
PfM18AAP inh: 28; HGIII-sPLA2 inh: 8; IMP-1 inhibitor: -3; VIM-2 inh: -3

What do the screens show for `CCCCOc1ccc(Br)cc1CSC(=N)N`?
PfM18AAP inh: 3; HGIII-sPLA2 inh: 44*; IMP-1 inhibitor: -5; VIM-2 inh: -3; sPLA2 confirm: 25*; 535nm interf: -26

What do the screens show for `COc1ccc(/C=N/NC(=O)c2ccccc2O)cc1Cn1cc([N+](=O)[O-])cn1`?
PfM18AAP inh: 5; HGIII-sPLA2 inh: -7; IMP-1 inhibitor: -2; VIM-2 inh: -3

How did C#CC[N+](C)(C)CCCCCCCC do in these assays?
PfM18AAP inh: -10; HGIII-sPLA2 inh: 7; IMP-1 inhibitor: -2; VIM-2 inh: -1

Results for Cc1cccc(NC(=S)N/N=C/c2ccc(Cl)c([N+](=O)[O-])c2)c1 ?
PfM18AAP inh: 2; HGIII-sPLA2 inh: -3; IMP-1 inhibitor: -3; VIM-2 inh: -4

Results for CCCCOc1ccc(C(C)NC(=O)C2CCCN(S(=O)(=O)CCC)C2)cc1 (centres undefined) ?
PfM18AAP inh: -4; HGIII-sPLA2 inh: 20*; IMP-1 inhibitor: -1; VIM-2 inh: -2; sPLA2 confirm: -4; 535nm interf: -19

How did COc1ccc(-n2sc3c(c2=S)-c2cc(OC)ccc2NC3(C)C)cc1 do in these assays?
PfM18AAP inh: 1; HGIII-sPLA2 inh: 27*; IMP-1 inhibitor: -1; VIM-2 inh: 0; sPLA2 confirm: 12; 535nm interf: 8.1*

How did N#CCC[C@@H]1CC[C@]2(CCCN(Cc3ccc(Br)cc3)C2)O1 do in these assays?
HGIII-sPLA2 inh: 22*; sPLA2 confirm: -5; 535nm interf: -12

Results for CCOC(=O)c1sc(NC(=S)NC(=O)C2CC2)cc1C ?
PfM18AAP inh: -4; HGIII-sPLA2 inh: 21*; IMP-1 inhibitor: 0; VIM-2 inh: -1; sPLA2 confirm: 7; 535nm interf: -3

How did c1ccc(Cn2ccc3ccc(-c4ccc5ccn(Cc6cccc(-c7cccs7)c6)c5c4)cc32)cc1 do in these assays?
HGIII-sPLA2 inh: 11

How did COc1ccc(CC(=O)NCc2ccccc2)cc1 do in these assays?
PfM18AAP inh: -2; HGIII-sPLA2 inh: 3; IMP-1 inhibitor: -1; VIM-2 inh: -2

How did O=C(NCCS(=O)(=O)NCc1ccccc1)c1ccccc1 do in these assays?
HGIII-sPLA2 inh: 19*; sPLA2 confirm: -1; 535nm interf: -5
